# Experimental data published in ChEMBL document CHEMBL3098086, “Synthesis and biological evaluation of α-triazolyl chalcones as a new type of potential antimicrobial agents and their interaction with calf thymus DNA and human serum albumin” (Eur J Med Chem, 2014).
# System: Staphylococcus aureus
# Assay: Antibacterial activity against methicillin-resistant staphylococcus aureus N315 after 24 hrs by twofold serial dilution method
# Assay type: functional
# Conditions: N315, 24 h
# Procedure, shortened: (§1)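 Two-fold broth microdilution per NCCLS recommendations. The MIC was read as the minimum inhibitory concentration. Chloromycin and Norfloxacin served as positive controls. Strains were Bacillus typhi (Gram-negative panel) and methicillin-resistant S. aureus N315.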
row,SMILES,MIC
1,COc1ccc(/C=C(/C(=O)c2ccc(F)cc2F)n2cncn2)cc1,4 µg/mL
2,CN(C)c1ccc(/C=C(/C(=O)c2ccc(F)cc2F)n2cncn2)cc1,32 µg/mL
3,O=C(/C(=C/c1ccccc1)n1cncn1)c1ccc(F)cc1F,64 µg/mL
4,Cc1ccc(C(=O)/C(=C/c2ccccc2)n2cncn2)c(C)c1,64 µg/mL
5,O=C(/C(=C/c1ccccc1)n1cncn1)c1ccc(N2CCCCC2)cc1N1CCCCC1,32 µg/mL
6,O=C(/C(=C/c1ccccc1)n1cncn1)c1ccc(Cl)cc1,32 µg/mL
7,Cc1ccc(C(=O)/C(=C/c2ccccc2)n2cncn2)cc1C,256 µg/mL
8,O=C(/C(=C/c1ccccc1)n1cncn1)c1ccc(F)cc1N1CCOCC1,128 µg/mL

# System: Salmonella typhi
# Assay: Antibacterial activity against Bacillus typhi after 24 hrs by twofold serial dilution method
# Assay type: functional, Salmonella enterica subsp. enterica serovar Typhi
# Conditions: Salmonella enterica
# Procedure, shortened: as §1
row,SMILES,MIC
1,COc1ccc(/C=C(/C(=O)c2ccc(F)cc2F)n2cncn2)cc1,32 µg/mL
2,CN(C)c1ccc(/C=C(/C(=O)c2ccc(F)cc2F)n2cncn2)cc1,64 µg/mL
3,O=C(/C(=C/c1ccccc1)n1cncn1)c1ccc(F)cc1F,32 µg/mL
4,Cc1ccc(C(=O)/C(=C/c2ccccc2)n2cncn2)c(C)c1,128 µg/mL
5,O=C(/C(=C/c1ccccc1)n1cncn1)c1ccc(N2CCCCC2)cc1N1CCCCC1,32 µg/mL
6,O=C(/C(=C/c1ccccc1)n1cncn1)c1ccc(Cl)cc1,64 µg/mL
7,Cc1ccc(C(=O)/C(=C/c2ccccc2)n2cncn2)cc1C,128 µg/mL
8,O=C(/C(=C/c1ccccc1)n1cncn1)c1ccc(F)cc1N1CCOCC1,32 µg/mL

# System: Candida albicans
# Assay: Antifungal activity against Candida albicans ATCC 76615 after 24 hrs by micro broth dilution method
# Assay type: functional
# Conditions: ATCC 76615, 24 h
# Procedure, shortened: (§2)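 Fungi: C. albicans ATCC 76615 and C. mycoderma ATCC 96918. MICs by two-fold broth microdilution in 96-well plates per NCCLS. Fluconazole served as positive control.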
row,SMILES,MIC
1,COc1ccc(/C=C(/C(=O)c2ccc(F)cc2F)n2cncn2)cc1,16 µg/mL
2,CN(C)c1ccc(/C=C(/C(=O)c2ccc(F)cc2F)n2cncn2)cc1,16 µg/mL
3,O=C(/C(=C/c1ccccc1)n1cncn1)c1ccc(F)cc1F,128 µg/mL
4,Cc1ccc(C(=O)/C(=C/c2ccccc2)n2cncn2)c(C)c1,128 µg/mL
5,O=C(/C(=C/c1ccccc1)n1cncn1)c1ccc(N2CCCCC2)cc1N1CCCCC1,16 µg/mL
6,OC(Cn1cncn1)(Cn1cncn1)c1ccc(F)cc1F [FLUCONAZOLE],1 µg/mL
7,O=C(/C(=C/c1ccccc1)n1cncn1)c1ccc(Cl)cc1,16 µg/mL
8,Cc1ccc(C(=O)/C(=C/c2ccccc2)n2cncn2)cc1C,16 µg/mL
9,O=C(/C(=C/c1ccccc1)n1cncn1)c1ccc(F)cc1N1CCOCC1,128 µg/mL

# System: Candida
# Assay: Antifungal activity against Candida mycoderma ATCC 96918 after 24 hrs by micro broth dilution method
# Assay type: functional
# Conditions: ATCC 96918, 24 h
# Procedure, shortened: as §2
row,SMILES,MIC
1,COc1ccc(/C=C(/C(=O)c2ccc(F)cc2F)n2cncn2)cc1,32 µg/mL
2,CN(C)c1ccc(/C=C(/C(=O)c2ccc(F)cc2F)n2cncn2)cc1,64 µg/mL
3,O=C(/C(=C/c1ccccc1)n1cncn1)c1ccc(F)cc1F,64 µg/mL
4,Cc1ccc(C(=O)/C(=C/c2ccccc2)n2cncn2)c(C)c1,256 µg/mL
5,O=C(/C(=C/c1ccccc1)n1cncn1)c1ccc(N2CCCCC2)cc1N1CCCCC1,16 µg/mL
6,OC(Cn1cncn1)(Cn1cncn1)c1ccc(F)cc1F [FLUCONAZOLE],4 µg/mL
7,O=C(/C(=C/c1ccccc1)n1cncn1)c1ccc(Cl)cc1,64 µg/mL
8,Cc1ccc(C(=O)/C(=C/c2ccccc2)n2cncn2)cc1C,256 µg/mL
9,O=C(/C(=C/c1ccccc1)n1cncn1)c1ccc(F)cc1N1CCOCC1,32 µg/mL

# System: Pseudomonas aeruginosa
# Assay: Antibacterial activity against Pseudomonas aeruginosa ATCC 27853 after 24 hrs by twofold serial dilution method
# Assay type: functional
# Conditions: ATCC 27853, 24 h
# Procedure, shortened: (§3)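 Bacterial strains: S. aureus ATCC 25923, B. subtilis ATCC 21216, M. luteus ATCC 4698, E. coli JM109, P. aeruginosa ATCC 27853, B. proteus ATCC 13315. MICs by two-fold broth microdilution in 96-well plates per NCCLS. Chloromycin and Norfloxacin served as positive controls.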
row,SMILES,MIC
1,COc1ccc(/C=C(/C(=O)c2ccc(F)cc2F)n2cncn2)cc1,16 µg/mL
2,CN(C)c1ccc(/C=C(/C(=O)c2ccc(F)cc2F)n2cncn2)cc1,256 µg/mL
3,O=C(/C(=C/c1ccccc1)n1cncn1)c1ccc(F)cc1F,128 µg/mL
4,Cc1ccc(C(=O)/C(=C/c2ccccc2)n2cncn2)c(C)c1,256 µg/mL
5,O=C(/C(=C/c1ccccc1)n1cncn1)c1ccc(N2CCCCC2)cc1N1CCCCC1,128 µg/mL
6,O=C(/C(=C/c1ccccc1)n1cncn1)c1ccc(Cl)cc1,256 µg/mL
7,Cc1ccc(C(=O)/C(=C/c2ccccc2)n2cncn2)cc1C,128 µg/mL
8,O=C(/C(=C/c1ccccc1)n1cncn1)c1ccc(F)cc1N1CCOCC1,64 µg/mL

# System: Bacillus subtilis
# Assay: Antibacterial activity against Bacillus subtilis ATCC 21216 after 24 hrs by twofold serial dilution method
# Assay type: functional
# Conditions: ATCC 21216, 24 h
# Procedure, shortened: as §3
row,SMILES,MIC
1,COc1ccc(/C=C(/C(=O)c2ccc(F)cc2F)n2cncn2)cc1,8 µg/mL
2,CN(C)c1ccc(/C=C(/C(=O)c2ccc(F)cc2F)n2cncn2)cc1,64 µg/mL
3,O=C(/C(=C/c1ccccc1)n1cncn1)c1ccc(F)cc1F,64 µg/mL
4,Cc1ccc(C(=O)/C(=C/c2ccccc2)n2cncn2)c(C)c1,128 µg/mL
5,O=C(/C(=C/c1ccccc1)n1cncn1)c1ccc(N2CCCCC2)cc1N1CCCCC1,32 µg/mL
6,O=C(/C(=C/c1ccccc1)n1cncn1)c1ccc(Cl)cc1,64 µg/mL
7,Cc1ccc(C(=O)/C(=C/c2ccccc2)n2cncn2)cc1C,64 µg/mL
8,O=C(/C(=C/c1ccccc1)n1cncn1)c1ccc(F)cc1N1CCOCC1,32 µg/mL

# System: Staphylococcus aureus
# Assay: Antibacterial activity against Staphylococcus aureus ATCC 25923 after 24 hrs by twofold serial dilution method
# Assay type: functional
# Conditions: ATCC 25923, 24 h
# Procedure, shortened: as §3
row,SMILES,MIC
1,COc1ccc(/C=C(/C(=O)c2ccc(F)cc2F)n2cncn2)cc1,8 µg/mL
2,CN(C)c1ccc(/C=C(/C(=O)c2ccc(F)cc2F)n2cncn2)cc1,64 µg/mL
3,O=C(/C(=C/c1ccccc1)n1cncn1)c1ccc(F)cc1F,32 µg/mL
4,Cc1ccc(C(=O)/C(=C/c2ccccc2)n2cncn2)c(C)c1,128 µg/mL
5,O=C(/C(=C/c1ccccc1)n1cncn1)c1ccc(N2CCCCC2)cc1N1CCCCC1,16 µg/mL
6,O=C(/C(=C/c1ccccc1)n1cncn1)c1ccc(Cl)cc1,64 µg/mL
7,Cc1ccc(C(=O)/C(=C/c2ccccc2)n2cncn2)cc1C,256 µg/mL
8,O=C(/C(=C/c1ccccc1)n1cncn1)c1ccc(F)cc1N1CCOCC1,32 µg/mL

# System: Escherichia coli
# Assay: Antibacterial activity against Escherichia coli JM109 after 24 hrs by twofold serial dilution method
# Assay type: functional
# Conditions: JM109, 24 h
# Procedure, shortened: as §3
row,SMILES,MIC
1,COc1ccc(/C=C(/C(=O)c2ccc(F)cc2F)n2cncn2)cc1,16 µg/mL
2,CN(C)c1ccc(/C=C(/C(=O)c2ccc(F)cc2F)n2cncn2)cc1,128 µg/mL
3,O=C(/C(=C/c1ccccc1)n1cncn1)c1ccc(F)cc1F,32 µg/mL
4,Cc1ccc(C(=O)/C(=C/c2ccccc2)n2cncn2)c(C)c1,256 µg/mL
5,O=C(/C(=C/c1ccccc1)n1cncn1)c1ccc(N2CCCCC2)cc1N1CCCCC1,64 µg/mL
6,O=C(/C(=C/c1ccccc1)n1cncn1)c1ccc(Cl)cc1,128 µg/mL
7,Cc1ccc(C(=O)/C(=C/c2ccccc2)n2cncn2)cc1C,16 µg/mL
8,O=C(/C(=C/c1ccccc1)n1cncn1)c1ccc(F)cc1N1CCOCC1,16 µg/mL

# System: Micrococcus luteus
# Assay: Antibacterial activity against Micrococcus luteus ATCC 4698 after 24 hrs by twofold serial dilution method
# Assay type: functional
# Conditions: ATCC 4698, 24 h
# Procedure, shortened: as §3
row,SMILES,MIC
1,COc1ccc(/C=C(/C(=O)c2ccc(F)cc2F)n2cncn2)cc1,16 µg/mL
2,CN(C)c1ccc(/C=C(/C(=O)c2ccc(F)cc2F)n2cncn2)cc1,64 µg/mL
3,O=C(/C(=C/c1ccccc1)n1cncn1)c1ccc(F)cc1F,64 µg/mL
4,Cc1ccc(C(=O)/C(=C/c2ccccc2)n2cncn2)c(C)c1,256 µg/mL
5,O=C(/C(=C/c1ccccc1)n1cncn1)c1ccc(N2CCCCC2)cc1N1CCCCC1,64 µg/mL
6,O=C(/C(=C/c1ccccc1)n1cncn1)c1ccc(Cl)cc1,64 µg/mL
7,Cc1ccc(C(=O)/C(=C/c2ccccc2)n2cncn2)cc1C,128 µg/mL
8,O=C(/C(=C/c1ccccc1)n1cncn1)c1ccc(F)cc1N1CCOCC1,64 µg/mL

# System: Bacillus
# Assay: Antibacterial activity against Bacillus proteus ATCC 13315 after 24 hrs by twofold serial dilution method
# Assay type: functional
# Conditions: ATCC 13315, 24 h
# Procedure, shortened: as §3
row,SMILES,MIC
1,COc1ccc(/C=C(/C(=O)c2ccc(F)cc2F)n2cncn2)cc1,8 µg/mL
2,CN(C)c1ccc(/C=C(/C(=O)c2ccc(F)cc2F)n2cncn2)cc1,64 µg/mL
3,O=C(/C(=C/c1ccccc1)n1cncn1)c1ccc(F)cc1F,64 µg/mL
4,Cc1ccc(C(=O)/C(=C/c2ccccc2)n2cncn2)c(C)c1,128 µg/mL
5,O=C(/C(=C/c1ccccc1)n1cncn1)c1ccc(N2CCCCC2)cc1N1CCCCC1,64 µg/mL
6,O=C(/C(=C/c1ccccc1)n1cncn1)c1ccc(Cl)cc1,64 µg/mL
7,Cc1ccc(C(=O)/C(=C/c2ccccc2)n2cncn2)cc1C,128 µg/mL
8,O=C(/C(=C/c1ccccc1)n1cncn1)c1ccc(F)cc1N1CCOCC1,32 µg/mL
